# Assay results pooled from the literature.
# Target: Mitogen-activated protein kinase kinase kinase 2 (MAP3K2, Homo sapiens, UniProt Q9Y2U5)
# Residues used in one study (Q9Y2U5 1-619): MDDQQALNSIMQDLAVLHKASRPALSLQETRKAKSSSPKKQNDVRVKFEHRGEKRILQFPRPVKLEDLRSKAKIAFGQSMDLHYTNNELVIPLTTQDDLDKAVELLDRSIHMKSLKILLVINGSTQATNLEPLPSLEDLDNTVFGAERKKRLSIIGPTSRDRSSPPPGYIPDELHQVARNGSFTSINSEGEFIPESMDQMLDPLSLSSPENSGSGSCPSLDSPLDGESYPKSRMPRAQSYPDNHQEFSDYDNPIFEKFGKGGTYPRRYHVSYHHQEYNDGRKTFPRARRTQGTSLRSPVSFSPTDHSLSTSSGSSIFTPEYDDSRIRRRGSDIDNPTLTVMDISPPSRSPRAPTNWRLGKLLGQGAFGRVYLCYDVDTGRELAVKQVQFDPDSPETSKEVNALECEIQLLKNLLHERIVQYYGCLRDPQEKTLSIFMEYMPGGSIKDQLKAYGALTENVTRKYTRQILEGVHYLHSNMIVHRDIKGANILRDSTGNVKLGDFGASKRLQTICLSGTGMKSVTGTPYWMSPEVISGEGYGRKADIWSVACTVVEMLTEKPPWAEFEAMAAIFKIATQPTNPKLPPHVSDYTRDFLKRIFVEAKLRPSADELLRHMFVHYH
SMILES,test,test system,conditions,endpoint,result
Cc1ccc(C(=O)NCc2ccsc2)cc1C#Cc1cn(C(C)C)c2ncnc(N)c12,"enzyme activity, inhibitor",,1 µM,activity vs control,61%
Cc1sc(C(=O)NC2COC2)cc1-n1cc(NC(=O)Nc2c(F)cccc2Cl)cn1,"enzyme activity, inhibitor",,10 µM,remaining activity,88.1%
Cc1cc(NC(=O)c2cccc3cc(-c4cccc5[nH]nc(N)c45)ccc23)ccc1F,"enzyme activity, inhibitor",,0.1 µM,activity vs control,100%
CCOc1cc(-c2nncn2C)ccc1Nc1ncc2cc(C)nc(NCC(C)(C)C)c2n1,"cell-free assay, TR-FRET",,1 µM,inhibition,≤ 15%
CCN1CCN(Cc2ccc(NC(=O)c3ccc(C)c(/C=C/c4cnc5[nH]ccc5c4OC)c3)cc2C(F)(F)F)CC1,"target engagement in cells, inhibitor, chemoproteomics",A-375,0.5 µM,inhibition,-0.738%
CC(C)(C)c1nc(-c2cccc(NS(=O)(=O)c3c(F)cccc3F)c2F)c(-c2ccnc(N)n2)s1,"enzyme activity, inhibitor, radiometric",,1 µM,remaining activity,57%
Cc1c(C(=O)O)cc(-c2ccc(C3CCNCC3)cc2)c2ccc(-c3ccc(C(F)(F)F)cc3)cc12,"binding, competition with immobilised ligand",,1 µM,remaining binding,100%
N#CCCc1ccc2c(c1)-c1[nH]c3ccc([N+](=O)[O-])cc3c1CC(=O)N2,cell-free assay,,0.5 µM,remaining signal,61.5%
CN([C@@H]1CCc2c(CC(=O)O)c3ccccc3n2C1)S(=O)(=O)c1ccc(F)cc1,"cell-free assay, competition with immobilised ligand",,1 µM,remaining binding,100%
COc1cc2c(Nc3ccc(Br)cc3F)ncnc2cc1OCC1CCN(C)CC1,cell-free assay,,0.5 µM,remaining signal,108%
CN(C)C(=O)Cn1cc(-c2nc([C@@](C)(c3ccc(-c4cnc(N)nc4)cc3)C3CC3)no2)cn1,"cell-free assay, competition with immobilised ligand",,1 µM,remaining binding,94%
CN1CC(Oc2cnc(C#N)cc2-c2ccn3nc(NC(=O)C4CC4)cc3c2)C1,"enzyme activity, inhibitor",,1 µM,inhibition,0%
Cc1nc(C2CCN(C(=O)c3ccc(OC(F)(F)F)cc3N)CC2)c2ncc(N3CCN(C)CC3)cc2n1,"cell-free assay, competition with immobilised ligand",,1 µM,remaining binding,100%
Nc1ncnc2occ(-c3ccc(NC(=O)Nc4cc(C(F)(F)F)ccc4F)cc3)c12,"cell-free assay, inhibitor",,20 µM,remaining signal,1.4%
